Assay results pooled from the literature.
Each line is one published result; the experiments were not run side by side. Converted amounts (≈) assume the structure as drawn.

| Structure (SMILES) | tested on | test | test system | setting | endpoint | value |
| --- | --- | --- | --- | --- | --- | --- |
| Oc1c(Cl)cc(Cl)cc1-c1[nH]c(Cl)c(Cl)c1Cl | Bacillus subtilis | microbial growth | ATCC6051 |  | MIC | 0.04 µM |
| CC[C@@]1(O)C(=O)OCc2c1cc1n(c2=O)Cc2cc3ccccc3nc2-1 | LS174T | cell growth or viability, MTT |  | 48 h | IC50 | 31.6 µM |
| Oc1c(Br)cc(Br)cc1-c1[nH]c(Br)c(Br)c1Br | Bacillus subtilis | microbial growth | ATCC6051 |  | MIC | 0.01 µM |
| O=C/C=C/c1ccccc1 | Cryptococcus neoformans | microbial killing, broth dilution |  | clinical isolate | MFC | 200 µg/mL (≈ 1510 µM) |
| COc1ccc(-c2[nH]c3c(C)c(C)ccc3c2C(=O)c2cc(OC)c(OC)c(OC)c2)cc1O |  | tubulin polymerisation, inhibitor, absorbance |  |  | IC50 | > 20 µM |
| N.N.[Cl][Pt][Cl] | HaCaT | cell growth or viability, MTT |  | 48 h | IC50 | 14.2 µM |
| COc1ccc(-c2[nH]c3c(OC)c(OC)c(OC)cc3c2C(=O)c2cc(OC)c(OC)c(OC)c2)cc1O |  | tubulin polymerisation, inhibitor, absorbance |  |  | IC50 | > 20 µM |
| OC(Cn1cncn1)(Cn1cncn1)c1ccc(F)cc1F | Nakaseomyces glabratus | microbial growth, broth dilution | ATCC2001 |  | MIC | 2 µg/mL |
